CAL PDZ FP-1: blocks peptide binding to the human CAL PDZ domain | AID 602252 | inhibition, % at 24.9 µM | Q9HD26 | purified CAL PDZ, TMR-peptide fluorescence polarization, 1 h | 300,000 compounds, 0.92% hits;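 active = mean inhibition of at least 30% with at least half of replicates also reaching 30%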
CAL PDZ FP-2: human CAL PDZ-peptide interaction inhibition | Q9HD26 | 330,000 compounds, 0.02% hits | purified CAL PDZ, TMR-peptide fluorescence polarization, 1 h | inhibition, % at 20 µM;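 active = highest replicate inhibition of at least 40%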
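Test system: purified CerCALP PDZ construct; Compound dosing: one concentration, 20 µM compound; Also added: TMR-labelled reporter peptide T*-PRC34 bound in PDZ groove; Read-out: inhibition from polarization loss; Controls: unlabelled peptide and DMSO controls; Signal: FP readout, S and P plane fluorescence; Incubation: 1 h at RT.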
PglD inh: blocks C. jejuni PglD acetyltransferase activity; purified PglD enzyme, DTNB colorimetric CoA detection; inhibition, % at 12.5 µM; 360,000 compounds, 0.098% hits; AID 602405; in the data active = inhibition above about 16%, passing the limit was not always enough
miR122 inh: inhibitors of miR-122 in Huh7 cells | AID 602342 | activation (reporter increase), % at 12.5 µM | Huh7 miR-122 Renilla luciferase sensor, 48 h; neutral wells = 0, positive control = 100 | 340,000 compounds, 0.3% hits;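 active = mean replicate activation score at least 90 and every replicate individually at or above 90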;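 also: higher luciferase means less miR-122 activity so hits act as miR-122 inhibitors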
Cneo AK release: causes C. neoformans cell lysis; adenylate kinase release luminescence, 4 h; normalised: neutral wells 0, clomiphene wells 100; lysis activity, % at 15 µM; 360,000 compounds, 0.2% hits;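 active = mean lysis activity across replicates of at least 80%, whatever share of replicates individually reach that level; inactive = mean lysis activity below 80%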
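Schedule: static 4 h at 37 °C with compound, 1 h detection; system: C. neoformans cells; benchmarks: Clomiphene as positive control; buffer or medium: fresh YPD medium; measure: luminescence rise reflecting yeast cell lysis; measured by: luminescent adenylate kinase detection reagent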
A number is an active result; . = inactive; / = not tested or not shown; + = active, no number; ! = not confirmed by another sample; [ ] = dose if it differs, or a comment. This is a sample that favours compounds with a hit; in the whole collection about 1.1% have one here.

SMILES	CAL PDZ FP-1	CAL PDZ FP-2	PglD inh	miR122 inh	Cneo AK release
COc1ccc(NS(=O)(=O)c2cc(-c3cnc(C4CC4)o3)ccc2C)cc1	.	.	.	293	.
CCN(CC)C(=O)COc1ccc(N(C)S(=O)(=O)c2ccc(NC(C)=O)cc2)cc1	71.3	.	.	.	.
O=C(Oc1ccc(OC(=O)N2CCOCC2)cc1)c1ccccc1	/	.	.	.	.
CN(C)c1ccc2c(c1)[C@@H]1C[C@@H](CC(=O)NCc3ccc(Oc4ccccc4)cc3)O[C@@H](CO)[C@@H]1O2	/	/	.	96[16.7 µM]	.
CCCCCCNS(=O)(=O)c1ccc(Cl)s1	.	.	.	209.3	.
COc1ccccc1NS(=O)(=O)c1cc(NC(=O)CC(C)(C)C)ccc1N1CCOCC1	.	.	.	.	.
O=C1C=CC(c2ccccc2)(c2ccccc2)CC1	38	.	.	.	.
C[C@H]1CN([C@@H](C)CO)C(=O)Cc2cc(NS(=O)(=O)c3cccs3)ccc2O[C@H]1CN(C)Cc1ccc2c(c1)OCO2	/	/	.	.	.
C[C@H](CO)N1C[C@H](C)[C@H](CN(C)C(=O)C2CCOCC2)Oc2ncc(C#CC(C)(C)O)cc2C1=O	/	/	.	.	.
O=C(Nc1ccc(F)cc1F)c1ccc(S(=O)(=O)N2CCCCC2)cc1	34	.	.	.	.
O=C(Nc1ccc(S(=O)(=O)N2CCCC2)cc1)Nc1ccc(F)cc1F	.	.	.	.	.
COCC(=O)N1[C@@H](CO)[C@@H]2c3ccccc3N(C(=O)NC(C)C)C[C@@H]21	/	/	.	.	.
OCc1ccccc1-c1ccc2nncn2c1	/	/	.	.	.
O=C(C[C@H]1CC[C@@H](NS(=O)(=O)c2ccc(F)cc2)[C@H](CO)O1)NCCc1ccncc1	/	/	.	/	.
CNC(=O)C[C@H]1CC[C@H]2[C@H](COc3ccc(NC(=O)Nc4ccccc4)cc3C(=O)N2C)O1	/	/	.	.	94
Cc1ccc2[nH]c(=O)c(COC(=O)C3CCCCC3)cc2c1	+	.	.	.	.
COc1ccc(C(=O)O/N=C(\N)c2ccccc2)cc1OC	43	/	.	.	.
COc1ccc(S(=O)(=O)N2CC(C(=O)O)Oc3ccc(CC(=O)O)cc32)cc1 (stereo unspecified)	38	.	.	.	.
C[C@@H]1CN([C@@H](C)CO)C(=O)Cc2cc(NC(=O)C3CC3)ccc2O[C@H]1CN(C)Cc1ccc(Oc2ccccc2)cc1	/	/	.	.	.
Cc1ccc(S(=O)(=O)NCC[C@@H]2CC[C@H](NC(=O)c3cnccn3)[C@@H](CO)O2)cc1	/	/	.	.	.
CCOC(=O)C(CCc1ccccn1)c1ccccc1 (stereo unspecified)	.	.	.	.	.
COc1cc(C)c(Cl)c(C)c1S(=O)(=O)NC1CC(C)(C)NC(C)(C)C1	.	.	.	.	.
O=C(C1CCCCC1)N1CCCc2ccccc21	.	.	.	.	.
NC(=O)c1cc(S(=O)(=O)N2CCCC2)ccc1OCCOc1ccccc1F	44.0	.	/	/	/
Cn1cccc1-c1nc2ccc(NC(=O)c3cccs3)cc2[nH]1	.	.	.	.	.
SMILES	CAL PDZ FP-1	CAL PDZ FP-2	PglD inh	miR122 inh	Cneo AK release
Cc1cc([N+](=O)[O-])nn1CC(=O)N(C)C1CCCCC1	54	.	.	.	.
COc1ccc(NC(=S)Nc2ccc(S(N)(=O)=O)cc2)c(OC)c1	37	.	/	/	/
COc1cc(NS(=O)(=O)c2ccc(C)c(C)c2)c(OC)cc1Cl	.	.	.	225.7	.
CN(C)CC(=O)N[C@@H]1CC[C@@H](CCn2cc(C3CCCC3)nn2)O[C@H]1CO	/	/	.	/	.
CN(C)CCCNC(=O)C[C@H]1CC[C@@H]2[C@@H](COc3ccc(NS(C)(=O)=O)cc3C(=O)N2C)O1	/	/	.	.	.
O=C(NC(=S)Nn1cnnc1)c1ccccc1Br	53	.	/	/	/
CCCC(C)NS(=O)(=O)c1ccc(OC)c(C)c1 (stereo unspecified)	.	.	.	153	.
Cc1noc(C)c1S(=O)(=O)Nc1ccc2c(c1)C(=O)N([C@@H](C)CO)C[C@H](C)[C@H](CN(C)C(=O)CCC(F)(F)F)OCCCC[C@@H](C)O2	/	/	.	.	.
Cc1ccc(CNC(=O)C2CCC(=O)N(CCc3cccc(F)c3)C2)cc1 (stereo unspecified)	.	.	.	.	.
O=C(COC(=O)c1cnccn1)Nc1ncc(C(F)(F)F)cc1Cl	54.5	.	.	.	.
S=C(Nc1ccc(Cl)c(Cl)c1)NC1CCCCC1	/	.	/	159	/
O=C(NCCc1ccccc1)[C@@H]1[C@@H](CO)[C@@H]2Cn3c(cccc3=O)[C@H]1N2C(=O)C1CCC1	/	/	.	.	102
C[C@@H]1CCCCO[C@H](CN(C)C(=O)CCCN(C)C)[C@@H](C)CN([C@H](C)CO)C(=O)c2cc(NC(=O)Cc3ccccc3)ccc2O1	/	/	.	.	115.6
Cn1c(=O)c2nc(Cl)c(-c3ccccc3)nc2n(C)c1=O	.	.	/	/	/
O=C(CSc1nnc(N2CCCC2)n1-c1ccccc1Cl)N1CCN(c2ccccn2)CC1	40.2	.	.	.	.
CC(C)NC(=O)N(C)C[C@H]1OCCCC[C@@H](C)Oc2ccc(NC(=O)Nc3ccccc3)cc2C(=O)N([C@H](C)CO)C[C@@H]1C	/	/	.	.	.
O=C(CCc1ccccc1)Nc1nncs1	.	/	.	.	.
COc1ccccc1NS(=O)(=O)c1cc(-c2cnc(C3CC3)o2)ccc1C	.	.	.	/	.
Cc1cccc(CS(=O)(=O)Cc2ccc(C(=O)O)o2)c1	75	.	.	.	.
C/C(=N\NC(N)=O)c1ccccc1	.	.	/	.	/
CN1C(=O)c2cc(NC(=O)c3cccc(F)c3)ccc2OC[C@@H]2O[C@H](CC(=O)NC3CCC3)CC[C@H]21	/	/	.	.	.
COc1ccc(NS(=O)(=O)c2cc(NC(=O)c3cccs3)ccc2N2CCOCC2)cc1	.	.	.	.	.
COc1cccc(CN2CC(C(=O)NCCCc3ccc(C)cc3)CCC2=O)c1 (stereo unspecified)	100	.	.	.	.
O=[N+]([O-])c1ccc(Cc2ccc([N+](=O)[O-])cc2)cc1	.	.	/	.	/
C=C(C)CCOC(=O)C(CC(=O)O)NCc1ccco1 (stereo unspecified)	49	.	.	.	.
CNC(=O)C[C@H]1CC[C@H]2[C@@H](COc3ccc(NC(=O)Nc4ccccc4)cc3C(=O)N2C)O1	/	/	.	.	110
